Publication PMC12744306 (Probiotics and antimicrobial proteins, 2024)
In brackets after ≈: the same amount, converted by molar mass. Where two headings read alike, the source gives them in different places. Positions of bridges follow the written chain, without caps; N, C: chain ends. Non-standard residues stand in square brackets, D forms with d. Residues, ends and D or L forms follow the SMILES beside them. No end group written: not given here. *: point of attachment. X1 = CC[C@H](C)CCCCC(=O)*; Dab = NCC[C@H](N)C(=O)O

Experiments:
E. coli E423-17 = format: cell-based
S. aureus USA300 [1] = format: cell-based; details: for MIC in the presence of 150 mM NaCl: S. aureus; for activity against S. aureus USA300 under all these conditions: pH 6.2/8.1, 150 mM NaCl, human serum
Human liver HepG2 cells = format: cell-based
P. aeruginosa E411-17 [2] = format: cell-based
human red blood cells = experiment: Hemolytic assay; format: cell-based; details: 2% hRBC, 37°C, 1 h; for hemolysis: relative to 1% Triton X-100
E. coli = details: cited from earlier work
bacteria = details: cited from earlier work
A. baumannii B28-16 = format: cell-based
S. epidermidis 1457 = format: cell-based
P. aeruginosa E411-17 [3] = experiment: Effects of pH, salts and serum on peptide activity; format: cell-based; details: different pH, salt and serum conditions
[4] = test system: Human keratinocytes (HaCaT); experiment: Cytotoxicity assay; format: cell-based; details: 24 h, MTS
P. aeruginosa E411-17 [5] = experiment: Killing kinetics; format: cell-based; details: 4 × MIC, ~10^5 CFU/mL in MHB, 37°C, CFU count
S. aureus USA300 [6] = format: cell-based
K. pneumoniae E406-17 = format: cell-based; details: not shown
MRSA USA300 = experiment: Killing kinetics; format: cell-based, S. aureus; details: 4 × MIC, ~10^5 CFU/mL in MHB, 37°C, CFU count
How it was run: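 MRSA USA300 was grown in MHB to OD600 ~0.3, then diluted to OD600 0.001 (~10⁵ CFU/mL). 1 mL was incubated at 37°C with test compound or reference antibiotic at 4× MIC. At 15, 30, 60, 90 and 120 min, 50 μL was serially diluted in PBS and plated on mannitol salt agar. CFU were counted after overnight growth at 37°C.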

[7] = Table 3, sequence reversal experiment

## RWWKKWWGK-NH2 [RK-9+]
E. coli E423-17; E423-17
  minimal inhibitory concentration (MIC), E. coli E423-17: 4 to 8 µM
S. aureus USA300 [1]
  MIC in the presence of 150 mM NaCl: 16 to 32 µM
Human liver HepG2 cells
  toxicity to HepG2: subtle effects
Human liver HepG2 cells; 24 h, MTS
  LC50, HepG2: > 100 µM
P. aeruginosa E411-17 [2]; E411-17
  minimal inhibitory concentration (MIC), P. aeruginosa E411-17: 16 µM
Human red blood cells
  HC10 (10% hemolytic concentration): > 400 µM

## RIKDFLRNLV-NH2 [RIK-10]
E. coli
  activity against E. coli in standard MHB: active

## KRIVQRIK-NH2 [KR-8]
bacteria
  antibacterial activity in the standard Mueller Hinton Broth (MHB): not antibacterial

## KRWWQWWK-NH2 [KR-8+]
E. coli E423-17; E423-17
  minimal inhibitory concentration (MIC), E. coli E423-17: 4 to 8 µM
A. baumannii B28-16
  minimal inhibitory concentration (MIC), A. baumannii B28-16: 16 µM
S. aureus USA300 [1]
  MIC in the presence of 150 mM NaCl: 16 to 32 µM
S. epidermidis 1457; 1457
  minimal inhibitory concentration (MIC), S. epidermidis 1457: 16 µM
Human liver HepG2 cells; 24 h, MTS
  LC50, HepG2: 12.5 µM
Human red blood cells
  HC10 (10% hemolytic concentration): 300 µM
Human red blood cells; at 400 μM
  hemolysis: 18%

## RKSKEKIGK-NH2 [RK-9]
bacteria
  antibacterial activity in the standard Mueller Hinton Broth (MHB): not antibacterial

## LLGDFFRKSK-NH2 [LL-10]
bacteria
  antibacterial activity in the standard Mueller Hinton Broth (MHB): not antibacterial

## CC[C@H](C)CCCCC(=O)N[C@@H](CCN)C(=O)N[C@H](C(=O)N[C@@H](CCN)C(=O)N[C@H]1CCNC(=O)[C@H]([C@@H](C)O)NC(=O)[C@H](CCN)NC(=O)[C@H](CCN)NC(=O)[C@H](CC(C)C)NC(=O)[C@@H](CC(C)C)NC(=O)[C@H](CCN)NC1=O)[C@@H](C)O [Colistin, reference compound] (X1-[Dab]T[Dab][Dab][Dab][dL]L[Dab][Dab]T; lactam 4-C (inferred); N-terminus assumed)
S. aureus USA300 [1]
  activity against S. aureus USA300 under all these conditions: inactive
P. aeruginosa E411-17 [3]
  activity against P. aeruginosa under all the conditions tested: retained pseudomonacidal activity
Human liver HepG2 cells; 24 h, MTS
  toxicity to HepG2: subtle effects
Human red blood cells; at 400 μM, 545 nm
  lysis of human red blood cells: did not lyse
[4]; at 100 μM
  toxicity to HaCaT: little toxicity
P. aeruginosa E411-17 [5]
  time to eliminate P. aeruginosa: 30 min

## LWGRFFRKWK-NH2 [LL-10+]
E. coli E423-17; [7]
  minimal inhibitory concentration (MIC), E. coli E423-17: 32 µM
A. baumannii B28-16
  minimal inhibitory concentration (MIC), A. baumannii B28-16: 64 µM
S. aureus USA300 [1]
  MIC in the presence of 150 mM NaCl: > 32 µM
S. epidermidis 1457; [7]
  minimal inhibitory concentration (MIC), S. epidermidis 1457: 32 µM
Human liver HepG2 cells
  toxicity to HepG2: subtle effects
Human liver HepG2 cells; 24 h, MTS
  LC50, HepG2: > 100 µM
Human red blood cells
  HC10 (10% hemolytic concentration): > 400 µM
S. aureus USA300 [6]; [7]
  minimal inhibitory concentration (MIC), S. aureus USA 300: 16 µM

## RWKRFLRNWV-NH2 [RIK-10+]
E. coli E423-17; E423-17
  minimal inhibitory concentration (MIC), E. coli E423-17: 4 µM
A. baumannii B28-16
  minimal inhibitory concentration (MIC), A. baumannii B28-16: 8 µM
S. aureus USA300 [1]
  MIC in the presence of 150 mM NaCl: > 32 µM
K. pneumoniae E406-17
  MIC, K. pneumoniae E406-17: 32 µM
S. epidermidis 1457; 1457
  minimal inhibitory concentration (MIC), S. epidermidis 1457: 64 µM
Human liver HepG2 cells; 24 h, MTS
  LC50, HepG2: 100 µM
P. aeruginosa E411-17 [2]; [7]
  minimal inhibitory concentration (MIC), P. aeruginosa E411-17: 4 µM
Human red blood cells; at 400 μM
  hemolysis: 18%
[4]
  50% lethal concentration (LC50), HaCaT: 100 µM
S. aureus USA300 [6]; [7]
  minimal inhibitory concentration (MIC), S. aureus USA 300: 16 µM

## CCCCCCCCCC(=O)N[C@@H](Cc1c[nH]c2ccccc12)C(=O)N[C@H](CC(N)=O)C(=O)N[C@@H](CC(=O)O)C(=O)N[C@@H]1C(=O)NCC(=O)N[C@@H](CCCN)C(=O)N[C@@H](CC(=O)O)C(=O)N[C@H](C)C(=O)N[C@@H](CC(=O)O)C(=O)NCC(=O)N[C@H](CO)C(=O)N[C@@H]([C@H](C)CC(=O)O)C(=O)N[C@@H](CC(=O)c2ccccc2N)C(=O)O[C@@H]1C [Daptomycin, reference compound]
S. aureus USA300 [1]
  activity against S. aureus USA300 under all these conditions: remained potent
S. epidermidis 1457; 1457
  minimal inhibitory concentration (MIC), S. epidermidis 1457: 0.5 µM (≈ 0.81 µg/mL)
P. aeruginosa E411-17 [3]
  activity against P. aeruginosa under all the conditions tested: did not display any activity
Human liver HepG2 cells; 24 h, MTS
  toxicity to HepG2: subtle effects
MRSA USA300
  time to kill MRSA USA300: ~90 min
S. aureus USA300 [6]; USA300
  minimal inhibitory concentration (MIC), S. aureus USA 300: 0.5 µM (≈ 0.81 µg/mL)
